Results on 6 molecules are retold here after ChEMBL document CHEMBL4373633, “New methods to assess 6-thiopurine toxicity and expanding its therapeutic application to pancreatic cancer via small molecule potentiators” (Medchemcomm, 2019).

Series [1] in a line: Inhibition of Streptococcus pyogenes UDPGDH expressed in Escherichia coli/rat liver microsome UGT-1A assessed as reduction in BDG production at 10 uM by HPLC analysis. In kind it is ADME. The note with it: microsomes. In a few lines: (§1)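 Coupled in vitro model in phosphate buffer with alamethicin. Microsomal UGT-1A 4.4 units/mL, 2 mM bilirubin, 10 mM NAD+, 5 mM UDPG, UDPGDH:UGT-1A ratio 1:2200. Reaction started by adding UDPGDH. UDPGA-rescue arm included 15 μM UDPGA. Bilirubin mono- and diglucuronide formation measured by HPLC.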
In general terms: Liver microsomes are a subcellular fraction often used to study metabolism.

The nature of series [2]: Inhibition of Streptococcus pyogenes UDPGDH expressed in Escherichia coli/rat liver microsome UGT-1A assessed as reduction in BMG production at 10 uM by HPLC analysis. Type of series: ADME. The conditions noted are these: microsomes. The essentials:
as §1

The nature of series [3]: Inhibition of Streptococcus pyogenes UDPGDH expressed in Escherichia coli/rat liver microsome UGT-1A assessed as reduction in BDG production at 5 uM in presence of UDPGA by HPLC analysis. In kind it is ADME. The conditions noted are these: microsomes. The essentials:
as §1

Series [4] in a line: Inhibition of Streptococcus pyogenes UDPGDH expressed in Escherichia coli/rat liver microsome UGT-1A assessed as reduction in BMG production at 5 uM in presence of UDPGA by HPLC analysis. Type of series: ADME. The conditions noted are these: microsomes. In a few lines: as §1
Series [5] addresses T1, UDP-glucose 6-dehydrogenase (Streptococcus pyogenes, UniProt P0C0F4). As to the kind of experiment: Inhibition of Streptococcus pyogenes UDPGDH expressed in Escherichia coli assessed as inhibitior constant by mesuring UDPGA production after 20 to 120 secs by HPLC analysis. In a few lines:
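UDPGA formed by UDPGDH was quantified by reverse-phase C18 HPLC at 262 nm against a UDPGA standard curve. Aqueous phase 8 mM imidazole/2.5 mM TBAHS, pH 6.5; organic phase methanol; 0.5 mL/min gradient over a 23 min run. UDPG was varied at several inhibitor levels. Slopes of the lines were plotted against inhibitor concentration, and Ki was taken as the […] x-intercept.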

A short description of series [6]: Inhibition of Streptococcus pyogenes UDPGDH expressed in Escherichia coli/rat liver microsome UGT-1A assessed as reduction in BMG production at 5 uM by HPLC analysis. Type of series: ADME. The conditions noted are these: microsomes. The essentials:
as §1

The nature of series [7]: Inhibition of Streptococcus pyogenes UDPGDH expressed in Escherichia coli/rat liver microsome UGT-1A assessed as reduction in BDG production at 5 uM by HPLC analysis. In kind it is ADME. The conditions noted are these: microsomes. In a few lines: as §1
The target of series [8] is T1, UDP-glucose 6-dehydrogenase. Kind of series: Inhibition of Streptococcus pyogenes UDPGDH expressed in Escherichia coli assessed as inhibitior constant after 20 to 120 secs by UV-VIS spectroscopic analysis.
Series [9] is described as follows: Inhibition of UDPGDH/UGT-1A in hepatocytes (unknown origin) assessed as reduction in BMG production at 5 uM in presence of UDPGA by HPLC analysis. Type of series: ADME, cell-based. The conditions noted are these: human.
Series [10] in a line: Inhibition of UDPGDH/UGT-1A in hepatocytes (unknown origin) assessed as reduction in BDG production at 5 uM by HPLC analysis. In kind it is ADME, cell-based. The note with it: human.
In series [11] the test system is A549. As to the kind of experiment: Antiproliferative activity against human A549 cells assessed as reduction in cell viability after 72 hrs by alamar blue assay. In kind it is functional, cell-based. The conditions noted are these: A549, 72 h. In a few lines: (§2)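 Cell lines from ATCC, grown in medium with FBS and antibiotics at 37 °C, 5% CO2, 95% humidity. Compound DMSO stocks diluted in medium over 31.6 nM–200 μM, tested in triplicate. Plated at 2000 cells/well (adherent) or 3500 (suspension). After 69 h of continuous exposure, Alamar Blue was added for 3 h more. Fluorescence read at ex 560/em 590 nm. IC50 from ≥3 independent experiments.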

For series [12], the system named is MIA PaCa-2. Kind of series: Synergistic antiproliferative activity against human MIAPaCa2 cells assessed as cell death at 2.5 uM after 72 hrs in presence of 10 uM 6TP by alamar blue assay (reference value: 6.9%). In kind it is functional. For orientation: Resazurin is reduced to fluorescent resorufin, in cell work by metabolically active cells.
Series [13] concerns MIA PaCa-2. Kind of series: Synergistic antiproliferative activity against human MIAPaCa2 cells assessed as cell death at 2.5 uM after 72 hrs in presence of 25 uM 6TP by alamar blue assay (reference value: 6.4%). Type of series: functional.
The subject of series [14] is MIA PaCa-2. As to the kind of experiment: Synergistic antiproliferative activity against human MIAPaCa2 cells assessed as cell death at 2.5 uM after 72 hrs in presence of 50 uM 6TP by alamar blue assay (reference value: 13.8%). Type of series: functional.
For series [15], the system named is MIA PaCa-2. Kind of series: Synergistic antiproliferative activity against human MIAPaCa2 cells assessed as cell death at 2.5 uM after 72 hrs in presence of 100 uM 6TP by alamar blue assay (reference value: 30.7%). In kind it is functional.
Series [16] concerns MIA PaCa-2. Kind of series: Synergistic antiproliferative activity against human MIAPaCa2 cells assessed as cell death at 5 uM after 72 hrs in presence of 10 uM 6TP by alamar blue assay (reference value: 6.9%). In kind it is functional.
The test system of series [17] is MIA PaCa-2. Kind of series: Synergistic antiproliferative activity against human MIAPaCa2 cells assessed as cell death at 5 uM after 72 hrs in presence of 25 uM 6TP by alamar blue assay (reference value: 6.4%). Type of series: functional.
For series [18], the system named is MIA PaCa-2. Kind of series: Synergistic antiproliferative activity against human MIAPaCa2 cells assessed as cell death at 5 uM after 72 hrs in presence of 50 uM 6TP by alamar blue assay (reference value: 13.8%). Type of series: functional.
Series [19] concerns MIA PaCa-2. Kind of series: Synergistic antiproliferative activity against human MIAPaCa2 cells assessed as cell death at 5 uM after 72 hrs in presence of 100 uM 6TP by alamar blue assay (reference value: 30.7%). Type of series: functional.
In series [20] the test system is REH. Kind of series: Synergistic antiproliferative activity against human REH cells assessed as cell death at 2.5 uM after 72 hrs in presence of 10 uM 6TP by alamar blue assay (reference value: 10.8%). Type of series: functional.
The subject of series [21] is REH. Kind of series: Synergistic antiproliferative activity against human REH cells assessed as cell death at 2.5 uM after 72 hrs in presence of 25 uM 6TP by alamar blue assay (reference value: 12.2%). In kind it is functional.
Series [22] relates to REH. As to the kind of experiment: Synergistic antiproliferative activity against human REH cells assessed as cell death at 2.5 uM after 72 hrs in presence of 50 uM 6TP by alamar blue assay (reference value: 21.9%). Type of series: functional.
The subject of series [23] is REH. Kind of series: Synergistic antiproliferative activity against human REH cells assessed as cell death at 2.5 uM after 72 hrs in presence of 100 uM 6TP by alamar blue assay (reference value: 49.5%). Type of series: functional.
Series [24] concerns REH. Kind of series: Synergistic antiproliferative activity against human REH cells assessed as cell death at 5 uM after 72 hrs in presence of 10 uM 6TP by alamar blue assay (reference value: 10.8%). Type of series: functional.
In series [25] the test system is REH. As to the kind of experiment: Synergistic antiproliferative activity against human REH cells assessed as cell death at 5 uM after 72 hrs in presence of 25 uM 6TP by alamar blue assay (reference value: 12.2%). Type of series: functional.
Series [26] has as its system REH. Kind of series: Synergistic antiproliferative activity against human REH cells assessed as cell death at 5 uM after 72 hrs in presence of 50 uM 6TP by alamar blue assay (reference value: 21.9%). In kind it is functional.
In series [27] the test system is REH. As to the kind of experiment: Synergistic antiproliferative activity against human REH cells assessed as cell death at 5 uM after 72 hrs in presence of 100 uM 6TP by alamar blue assay (reference value: 49.5%). Type of series: functional.
Series [28] concerns U-937. As to the kind of experiment: Synergistic antiproliferative activity against human U937 cells at 2.5 to 5 uM after 72 hrs in presence of 6TP by alamar blue assay based Chou-Talalay method. Type of series: functional, cell-based.
Series [29] deals with HeLa. Kind of series: Synergistic antiproliferative activity against human HeLa cells at 2.5 to 5 uM after 72 hrs in presence of 6TP by alamar blue assay. Type of series: functional, cell-based.
For series [30], the system named is A549. As to the kind of experiment: Synergistic antiproliferative activity against human A549 cells at 2.5 to 5 uM after 72 hrs in presence of 6TP by alamar blue assay. In kind it is functional, cell-based.
Series [31] has as its system HeLa. As to the kind of experiment: Antiproliferative activity against human HeLa cells assessed as reduction in cell viability after 72 hrs by alamar blue assay. Type of series: functional, cell-based. In a few lines: as §2
For series [32], the system named is MIA PaCa-2. Kind of series: Antiproliferative activity against human MIAPaCa2 cells assessed as reduction in cell viability after 72 hrs by alamar blue assay. Type of series: functional, cell-based. The conditions noted are these: MIA PaCa-2, 72 h. In a few lines:
as §2

Series [33] relates to U-937. Kind of series: Antiproliferative activity against human U937 cells assessed as reduction in cell viability after 72 hrs by alamar blue assay. In kind it is functional, cell-based. The conditions noted are these: U-937, 72 h. In a few lines: as §2
Series [34] deals with REH. Kind of series: Synergistic antiproliferative activity against human REH cells at 2.5 to 5 uM uM after 72 hrs in presence 6TP by alamar blue assay based alamar blue assay. Type of series: functional, cell-based.
Series [35] can be described thus: Inhibition of UDPGDH/UGT-1A in hepatocytes (unknown origin) assessed as reduction in BDG production at 25 uM by HPLC analysis. Type of series: ADME, cell-based. The note with it: human.

pIC50, pKi: −log10 of the molar value. The source made the active and inactive calls. No cut-off for these calls is given here. Bounds are passed on as bounds.

T1 sequence (P0C0F4 whole entry): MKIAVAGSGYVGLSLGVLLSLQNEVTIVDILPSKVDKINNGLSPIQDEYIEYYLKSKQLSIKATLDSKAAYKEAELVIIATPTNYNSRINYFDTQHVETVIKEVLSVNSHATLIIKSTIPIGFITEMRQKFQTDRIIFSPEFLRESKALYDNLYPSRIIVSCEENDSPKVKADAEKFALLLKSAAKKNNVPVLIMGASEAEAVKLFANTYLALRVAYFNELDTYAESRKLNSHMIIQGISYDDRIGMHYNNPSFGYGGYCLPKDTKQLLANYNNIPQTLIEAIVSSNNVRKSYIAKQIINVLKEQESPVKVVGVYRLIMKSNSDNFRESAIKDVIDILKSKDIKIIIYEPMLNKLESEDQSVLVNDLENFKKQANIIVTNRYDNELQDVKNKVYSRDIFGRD

Turning to `CNC(=O)c1cc(Oc2ccc(NC(=O)Nc3ccc(Cl)c(C(F)(F)F)c3)c(F)c2)ccn1` [REGORAFENIB], the “inhibition (INH)” value in series [1] and in series [2] was “Active” each time.

With `O=c1[nH]c(=S)c2[nH]c(=O)[nH]c2[nH]1`, the “inhibition (INH)” value in series [3] was “Not Active”; in series [4] it was “Not Active”; in [6] it was “Active”; in series [7], “Active”; in [9], “Not Active”; in [10], “Active”. Further, the values for the pKi in series [5] and in series [8] were 5.30 and 5.15, respectively.

With `COCOc1cc(OC)c(C(=O)/C=C/c2ccccc2)c(OCOC)c1`, the pIC50 (as a rule, the negative decadic logarithm of the IC50, by convention in mol/L) with A549 [11] was 5.14. Moreover, the Activity stood at 16.5% in the series on MIA PaCa-2 [12]; 18.6% in the series on MIA PaCa-2 [13]; 25.1% with MIA PaCa-2 [14]; 49.1% in the series on MIA PaCa-2 [15]; 25.4% in the series with MIA PaCa-2 [16]; 30% in the series with MIA PaCa-2 [17]. For the same molecule, the Activity amounted to 40.8% with MIA PaCa-2 [18]; 61.2% in the series on MIA PaCa-2 [19]; 11.1% in the series with REH [20]; 13.5% in the series on REH [21]; 22.1% with REH [22]; 51% in the series on REH [23]. For the same molecule, the Activity in the series with REH [24] is 12.7%; in the series with REH [25], 19.1%; with REH [26] it was 26.1%; in the series on REH [27] it was 51%. Moreover, the result with U-937 [28], in the series on HeLa [29] and in the series with A549 [30] was inactive.

`COCOc1cc(OCOC)c(C(=O)/C=C/c2ccccc2)c(OCOC)c1`: the pIC50 with HeLa [31] is 4.91; with A549 [11], less than 4.70; with MIA PaCa-2 [32], less than 4.70; in the series on U-937 [33], 5.13. In addition, the Activity in the series on MIA PaCa-2 [12] is listed as 14.2%; in the series with MIA PaCa-2 [13], 15%; in the series on MIA PaCa-2 [14] it was 16.9%; in the series on MIA PaCa-2 [15] it was 17.6%; in the series on MIA PaCa-2 [16] it was 18.4%; in the series with MIA PaCa-2 [17], 17.3%. Also, the values for the Activity with MIA PaCa-2 [18] and in the series on MIA PaCa-2 [19] were 17% and 19.3%, respectively. Further, the result in the series with U-937 [28], in the series with HeLa [29], in the series with A549 [30] and in the series with REH [34] was inactive.

For `COCOc1cc(O)c(C(=O)/C=C/c2ccccc2)c(OCOC)c1`, the Activity is given as 7% with MIA PaCa-2 [12]; 7.2% in the series on MIA PaCa-2 [13]; 9.7% in the series on MIA PaCa-2 [14]; 15.2% in the series on MIA PaCa-2 [15]; 8.1% in the series with MIA PaCa-2 [16]; 8.2% in the series on MIA PaCa-2 [17]. Also, the Activity in the series on MIA PaCa-2 [18] was determined as 13%; with MIA PaCa-2 [19] it was 19.9%. Moreover, the outcome in the series with U-937 [28], in the series on HeLa [29], in the series on A549 [30] and with REH [34] was inactive.

As to `Sc1ncnc2nc[nH]c12` [MERCAPTOPURINE ANHYDROUS], the figures for the negative logarithm of the Ki (pKi) in series [5] and in series [8] were 3.95 and 3.54, respectively. In addition, in [35], the “inhibition (INH)” value was “Active”.
